The source of these data is ChEMBL document CHEMBL3045447, “Isolation and structural elucidation of eight new related analogues of the mycotoxin (-)-botryodiplodin from Penicillium coalescens” (2007).

What all share (format): functional
In assay [1] the test system is Fusarium oxysporum f. sp. gladioli. The experiment in a line: Antifungal activity against Fusarium oxysporum f. sp. gladioli CCM 233 at 10 ug/disk after 72 hr by paper disk agar diffusion assay. To be noted: CCM 233, 72 h, read-out: IZ. In short, it runs like this: (§1)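 Paper disk–agar diffusion, triplicate. Fungus grown on PDA 7 days at 28 °C. Conidia suspended at ca. 10^6/mL in 0.05% Tween 80. 1 mL seeded into 15 mL PDA. After solidification, four 0.5 cm paper disks loaded with test product. Inhibition zone (mm) read at 72 h. Solvent-only disks as negative control; benomyl disks, dose set per species, as positive control.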
On the technique in general: A growth-free zone around the sample is the usual read-out of agar diffusion tests.

The next assay relates to Aspergillus parasiticus. The experiment in a line: Antifungal activity against Aspergillus parasiticus CECT 2681 at 1 ug/disk after 72 hr by paper disk agar diffusion assay. Conditions: CECT 2681, 72 h, read-out: IZ. In short, it runs like this:
as §1

Assay [2] concerns Verticillium dahliae. The experiment in a line: Antifungal activity against Verticillium dahliae CCM 269 at 0.25 ug/disk after 72 hr by paper disk-agar diffusion assay. Conditions: CCM 269, 72 h, read-out: IZ. In short, it runs like this: as §1
The test system of assay [3] is Colletotrichum gloeosporioides. The experiment in a line: Antifungal activity against Colletotrichum gloeosporioides CECT 2859 at 0.5 ug/disk after 72 hr by paper disk-agar diffusion assay. Conditions: CECT 2859, 72 h, read-out: IZ. In short, it runs like this:
as §1

Another assay relates to Trichothecium roseum. The experiment in a line: Antifungal activity against Trichothecium roseum CECT 2410 at 5 ug/disk after 72 hr by paper disk agar diffusion assay. Conditions: CECT 2410, 72 h, read-out: IZ. In short, it runs like this:
as §1

Another assay has as its system Trichoderma viride. The experiment in a line: Antifungal activity against Hypocrea rufa CECT 2423 at 1 ug/disk after 72 hr by paper disk agar diffusion assay. Conditions: CECT 2423, 72 h, read-out: IZ. The method, boiled down:
as §1

Assay [4] deals with Fusarium oxysporum f. sp. niveum. The experiment in a line: Antifungal activity against Fusarium oxysporum f. sp. niveum CCM 259 at 5 ug/disk after 72 hr by paper disk-agar diffusion assay. To be noted: CCM 259, 72 h, read-out: IZ. The method, boiled down:
as §1

For assay [5], the system named is Phytophthora citrophthora. The experiment in a line: Antifungal activity against Phytophthora citrophthora CECT 2353 at 1.5 ug/disk after 72 hr by paper disk agar diffusion assay. To be noted: CECT 2353, 72 h, read-out: IZ. In short, it runs like this: as §1
For a further assay, the system named is Fusarium culmorum. The experiment in a line: Antifungal activity against Fusarium culmorum CECT 2148 at 10 ug/disk after 72 hr by paper disk agar diffusion assay. To be noted: CECT 2148, 72 h, read-out: IZ. In short, it runs like this:
as §1

Another assay deals with Penicillium italicum. The experiment in a line: Antifungal activity against Penicillium italicum CECT 2294 at 0.2 ug/disk after 72 hr by paper disk-agar diffusion assay. To be noted: CECT 2294, 72 h, read-out: IZ. The method, boiled down:
as §1

Assay [6] relates to Pectobacterium carotovorum. The experiment in a line: Antibacterial activity against Pectobacterium carotovorum CECT 225 at 0.2 mg/disk […] by paper disk-agar diffusion assay.
A further assay deals with Staphylococcus aureus. The experiment in a line: Antibacterial activity against Staphylococcus aureus CECT 86 at 0.2 mg/disk after 24 hr by paper disk agar diffusion assay. The method, boiled down: (§2)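 Paper disk–agar diffusion, triplicate. Each bacterium grown 24 h in Nutrient Broth at 28 °C or 37 °C, per organism. 1 mL suspension inoculated into a plate, then 15 mL Plate Count Agar added. Five loaded disks placed after solidification. Plates incubated 24 h dark at 28 or 37 °C. Halo measured. Solvent-only disks as negative control; tetracycline chlorhydrate as positive control.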

In a further assay the test system is Enterococcus faecalis. The experiment in a line: Antibacterial activity against Enterococcus faecalis CECT 481 at 0.2 mg/disk after 24 hr by paper disk agar diffusion assay. In short, it runs like this: as §2
A further assay concerns Bacillus cereus. The experiment in a line: Antibacterial activity against Bacillus cereus CECT 148 at 0.2 mg/disk after 24 hr by paper disk agar diffusion assay. The method, boiled down: as §2
The next assay concerns Escherichia coli. The experiment in a line: Antibacterial activity against Escherichia coli CECT 405 at 0.2 mg/disk after 24 hr by paper disk agar diffusion assay. In short, it runs like this: as §2
A further assay relates to Oncopeltus fasciatus. The experiment in a line: Insecticidal activity against Oncopeltus fasciatus fourth-instar larvae assessed as insect mortality measured after 72 hr post compound application. The method, boiled down: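 Treated nymphs confined in a 9 cm Petri dish with food and water ad libitum. Acetone-only controls run in parallel. Acute toxicity scored as dead insects after 72 h, in triplicate. LD50 (µg/nymph) from linear regression of probit mortality on log dose.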

Assay [7] deals with Verticillium dahliae. The experiment in a line: Antifungal activity against Verticillium dahliae CCM 269 at 0.2 mg/disk after 72 hr by paper disk-agar diffusion assay. The method, boiled down: as §1
The next assay has as its system Ceratitis capitata. The experiment in a line: Insecticidal activity against Ceratitis capitata 2 to 3 days old adult male flies assessed as insect mortality measured after 10 days post compound application. The method, boiled down: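 Topical dose in 1 µL acetone applied by micropipet to the ventral abdomen of ice-anaesthetised 2–3-day-old adults, five males plus five females per group. Controls got acetone alone. Flies kept in a netted box with diet and water ad libitum. Mortality scored every 24 h for 10 days, in triplicate. LD50 from probit of mortality vs log dose.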

The test system of assay [8] is Phytophthora citrophthora. The experiment in a line: Antifungal activity against Phytophthora citrophthora CECT 2353 at 0.2 mg/disk after 72 hr by paper disk agar diffusion assay. The method, boiled down:
as §1

`CCCCNC(=O)n1c(NC(=O)OC)nc2ccccc21` [BENOMYL]: the values for the zone of inhibition at 10 µg/disc (in [1]; in the assay with Fusarium culmorum) were 9.33 mm and 19 mm, respectively. Moreover, the zone of inhibition at 1 µg/disc stood at 8.33 mm in the assay with Aspergillus parasiticus and 12.3 mm in the assay on Trichoderma viride. The zone of inhibition at 0.25 µg/disc in the assay with Verticillium dahliae [2] amounted to 14.3 mm. The zone of inhibition at 0.5 µg/disc in assay [3] stood at 26.7 mm. Further, the values for the zone of inhibition at 5 µg/disc (with Trichothecium roseum; in assay [4]) were 29.7 mm and 17.3 mm, respectively. The zone of inhibition at 1.5 µg/disc in assay [5] is 17.1 mm. In the assay with Penicillium italicum, the zone of inhibition at 0.2 µg/disc was found to be 16.7 mm.
Take `CN(C)[C@@H]1C(O)=C(C(N)=O)C(=O)[C@@]2(O)C(O)=C3C(=O)c4c(O)cccc4[C@@](C)(O)[C@H]3C[C@@H]12.Cl` [TETRACYCLINE HYDROCHLORIDE]: the “inhibition zone (IZ)” value in assay [6] came out at 34.67 mm; in the assay with Staphylococcus aureus it was 16.67 mm; in the assay with Enterococcus faecalis it was 31.67 mm; with Bacillus cereus it was 18.33 mm; in the assay on Escherichia coli, 24 mm.
For the compound `C=C(C(C)=O)[C@@H](C)CO[C@@H]1OC[C@@H](C(C)=O)[C@H]1C` [(-)-2-EPI-BOTRYODIPLODINENONE], in the assay on Oncopeltus fasciatus, the LD50 was >15 µg.
As for `CC(=O)[C@@H]1COC(O)[C@@H]1C` (single isomer, unassigned; (-)) [(-)-BOTRYODIPLODIN], the results for the “inhibition zone (IZ)” value (in the assay with Staphylococcus aureus; with Verticillium dahliae [7]; in assay [8]) were 13.53 mm, 17.31 mm and 8.21 mm, respectively. For the same compound, the results for the LD50 in the assay on Ceratitis capitata and in the assay with Oncopeltus fasciatus were 12.9 µg and 5.55 µg, respectively.
For `CC(=O)O[C@@H]1OC[C@@H](C(C)=O)[C@H]1C` (relative stereo) [Botryodiplodin acetate], the LD50 with Oncopeltus fasciatus amounted to 12.19 µg.
On the same count and under the same terms, the same measure for `CC(=O)[C@@H]1CO[C@@H](O[C@@H]2OC[C@@H](C(C)=O)[C@H]2C)[C@@H]1C` [(-)-BOTRYODIPLODIN DIMER]: >15 µg.
